Data taken from paper PMC11364137 (Materials Today Bio, 2024).
Each block holds one molecule with its values, some of them ahead of it.

Legend:
[1] = tested on: S. aureus bacterial strain ATCC25923; assay: In vivo hernia mesh infection model; design: species or system New Zealand white rabbits; settings: rabbit, 14 days after surgery
In short: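 Rabbit mesh-implant infection model; anaesthesia im 15 min pre-surgery with ketamine (70 mg kg), diazepam and chlorpromazine (1.5 mg kg⁻¹ each). S. aureus ATCC25923 was grown on LB agar 24 h, 37 °C, then overnight in LB and diluted in 0.9 % saline to a target 10^6 CFU.mL⁻¹. At 14 days animals were xylazine-sedated (im), CO₂-euthanised; implant fragments examined by light microscopy and SEM.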

[2] = tested on: S. aureus; assay: Resistance acquisition assay; type: cell-based, Staphylococcus aureus; settings: second assay, concentration kept constant (half of the initial MIC), 30 days

- inflammatory reaction (histology) [1]: moderate inflammatory reaction
Molecule: [H]/N=C(\N/C(=N/[H])NCCCCCCNC(=N)NC(=N)Nc1ccc(Cl)cc1)Nc1ccc(Cl)cc1 [CHX, Chlorhexidine]
- macroscopic observations at necropsy compared with uncoated mesh [1]: less purulent material, weak hypervascularization, and better tissue integration
- skin fistula, necrosis, or edema at necropsy ([1]; n = 7 per group): no animal developed skin fistula, necrosis, or edema
- bacteria presence in tissue (histology, S. aureus immunolabeling) ([1]; qualitative): not recorded or noticeably reduced

Molecule: CN(C)[C@@H]1C(O)=C(C(N)=O)C(=O)[C@@]2(O)C(O)=C3C(=O)c4c(O)cccc4[C@@](C)(O)[C@H]3C[C@@H]12 [tetracycline]
- increase of relative MIC [2]: around 3 times

Molecule: Poly(L-arginine) [PAR30]
- increase of relative MIC [2]: strongly stable
